Source: PubChem
PMI act satM6P = human PMI activators, high substrate, primary screen, biochemical, fluorescence intensity, near-saturating mannose 6-phosphate; Mannose-6-phosphate isomerase (Homo sapiens), P34949; coupled PMI enzyme assay, resazurin fluorescence, 20 min; stronger effect = higher value; 1 = untreated enzyme, 0 = substrate-free blank; activation factor at 20 µM; 0.34% of 190,000 active; AID 1216, 2008;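 active = activation factor of 2 or more at 20 µM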
Target sequence (P34949 whole entry, looked up): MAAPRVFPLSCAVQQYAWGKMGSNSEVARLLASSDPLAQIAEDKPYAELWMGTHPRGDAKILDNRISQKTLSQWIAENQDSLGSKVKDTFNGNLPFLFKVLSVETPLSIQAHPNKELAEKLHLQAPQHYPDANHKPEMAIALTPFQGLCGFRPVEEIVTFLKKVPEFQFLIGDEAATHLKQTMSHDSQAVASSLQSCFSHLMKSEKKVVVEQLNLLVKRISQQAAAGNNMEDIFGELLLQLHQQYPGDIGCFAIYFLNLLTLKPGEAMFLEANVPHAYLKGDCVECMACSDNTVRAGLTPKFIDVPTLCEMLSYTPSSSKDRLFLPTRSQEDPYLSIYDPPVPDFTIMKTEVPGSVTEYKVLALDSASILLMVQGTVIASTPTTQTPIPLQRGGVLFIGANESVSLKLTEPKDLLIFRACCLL
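assay system = human phosphomannose isomerase with PGI, G6PDH, diaphorase coupling enzymes | quantity = 15 ng/mL PMI | incubation = enzyme reaction with compound 20 min at room temperature | medium = HEPES pH 7.4 buffer with MgCl2 and Tween-20 | compound dosing = one concentration, 20 µM, in 1% DMSO | measured by = Diaphorase-driven resazurin-to-resorufin fluorescence, excitation 544, emission 590 nm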
DTT redox prof = compounds producing H2O2 with reducing agent – biochemical, NIH compound library profiling, artefact control for MLSCN library redox annotation, primary screen. DTT-dependent redox cycling H2O2, phenol red/HRP absorbance; 100% = 100 µM peroxide control, 0% = buffer. activation, % at 10 µM. 0.03% of 200,000 active. AID 878, 2007;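 active = activation of at least 50% relative to the plate's high and low controls in the primary single-dose screen; inactive = activation below 50%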;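 also: compound incubated with DTT at 0.8 mM final as the reducing agent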
PMI act = activators of human PMI, primary screen, biochemical, fluorescence intensity, near-Km mannose 6-phosphate; 0.005% of 190,000 active; purified human PMI, coupled resazurin fluorescence, 20 min; stronger effect = higher value; 1 = vehicle control, 0 substrate-free wells; activation factor at 20 µM; AID 1214, 2008; Mannose-6-phosphate isomerase (Homo sapiens), P34949;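 active = activation factor of 2 or more at 20 µM, relative to plate controls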
G6PDH counter = L. mesenteroides G6PDH inhibitors, counter-screen for G6PDH-coupled screening assays, biochemical, Leuconostoc mesenteroides enzyme; Purified L. mesenteroides G6PDH, diaphorase/resazurin coupled fluorescence, 45 min; 0.12% of 200,000 active; glucose-6-phosphate dehydrogenase [Leuconostoc mesenteroides]; inhibition, % at 5 µM; in the data active = inhibition above about 50%
Diaph act CS = compounds boosting diaphorase resazurin reduction – biochemical, uHTS, resorufin fluorescence, counter-screen for diaphorase-coupled primary assays, primary screen; 0.005% of 190,000 active; activation factor at 20 µM; AID 1229, 2008; Diaphorase/resazurin coupled assay, 16 min; stronger effect = higher value; 1 = vehicle wells, 0 = NADH-free wells;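 active = diaphorase activity raised at least twofold by the compound at 20 µM; inactive = activation factor below 2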
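Assay system: Purified diaphorase enzyme from Clostridium kluyveri | Amount: Enzyme 0.07 U/mL final | Dosing: Compound 20 µM once, DMSO 1% | Timing: 16 min reaction at room temperature | Detection: Fluorescence, excitation 544 nm and emission 590 nm | Evaluation: Higher resorufin formation from activation or reduction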
Diaph inh CS = diaphorase inhibitors and chemical oxidizers, primary screen, counter-screen for diaphorase-coupled primary assays, biochemical, uHTS, resorufin fluorescence | diaphorase resazurin-to-resorufin fluorescence, NADH, 16 min; bacterial (C. kluyveri) enzyme, not human | inhibition, % at 20 µM | 0.69% of 190,000 active | AID 1217, 2008;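 active = primary screen inhibition at 20 µM above a set limit, cut at about 50% in these data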;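 also: plate controls were DMSO with full reaction for no effect and wells lacking NADH for full effect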
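Detection: fluorescence of resorufin formed from resazurin, Ex 544/Em 590 nm; test system: Clostridium kluyveri diaphorase enzyme; amount: 0.14 U/mL diaphorase, enzyme working solution; times: 16-min room-temperature incubation before reading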
The depositor's hits bear a star. Compounds with a hit are over-represented: about 1.1% of the library has one in this group of screens.

For Fc1ccc(-c2csc(=S)[nH]2)cc1 the results were PMI act satM6P 2.4*, DTT redox prof -0.5, PMI act 1.6, G6PDH counter 5.5, Diaph act CS 0.8 and Diaph inh CS 24.5.
`O=C(O)CCc1nc(-c2ccccc2)c(-c2ccccc2)o1` gave PMI act satM6P 1.1, PMI act 1, G6PDH counter 1.2, Diaph act CS 0.2 and Diaph inh CS 79.8*.
`COCCCNc1nc2nonc2nc1N1CCC(C(C)N2CCOCC2)CC1` (stereo unspecified) gave PMI act satM6P 1.1, DTT redox prof -0.9, PMI act 1.1, G6PDH counter 5.3, Diaph act CS 1.1 and Diaph inh CS -11.4.
Screening Cc1[nH]c(=S)c(C#N)c2c1CCCC2 returned PMI act satM6P 2*, DTT redox prof 0.1, PMI act 1.7, G6PDH counter -8.8, Diaph act CS 0.9 and Diaph inh CS 14.7.
NC(=S)n1[nH]c(-c2ccc([N+](=O)[O-])cc2)c(N=Nc2cccc(Cl)c2)c1=O was read as PMI act satM6P 1, DTT redox prof -0.6, PMI act 0.9, G6PDH counter 1.8, Diaph act CS 0.5 and Diaph inh CS 50.8*.
CCOC(=O)c1ccc(NC(=S)N2CCSC2c2ccc(Br)cc2)cc1 (stereo unspecified) was read as PMI act satM6P 1, DTT redox prof 0.0, PMI act 0.9, G6PDH counter -2.7, Diaph act CS 0.8 and Diaph inh CS 17.3.
Screening N#Cc1ccsc1NC(=O)COC(=O)c1cc2ccccc2cc1O returned PMI act satM6P 0.7, PMI act 1, G6PDH counter -2.4, Diaph act CS 0.8 and Diaph inh CS 16.7.
`COc1cc(/C=C(\C#N)c2nc3ccc(C)cc3[nH]2)cc([N+](=O)[O-])c1O` gave PMI act satM6P 0.4, DTT redox prof 0.8, PMI act 0.5, G6PDH counter 16.8, Diaph act CS 0 and Diaph inh CS 98.0*.
CC(Sc1nc2cc(Cl)ccc2s1)C(=O)Nc1cccc(S(=O)(=O)N2CCOCC2)c1 (stereo unspecified) was read as PMI act satM6P 1, DTT redox prof -0.1, PMI act 1, G6PDH counter 7.9, Diaph act CS 0.3 and Diaph inh CS 66.3*.
COc1ccc(-c2csc(NC(=O)c3cc(=O)c4ccccc4o3)n2)cc1OC was read as PMI act satM6P 1.1, DTT redox prof -3.0, PMI act 1.1, G6PDH counter -7.9, Diaph act CS 1 and Diaph inh CS -0.1.
Screening CCOc1ccc(NC(=S)Nc2cccc3cnccc23)cc1 returned PMI act satM6P 0.4, DTT redox prof -0.1, PMI act 0.4, G6PDH counter -2.0, Diaph act CS 0.4 and Diaph inh CS 55.0*.
`O=C(CSc1nc2ccccc2s1)Nc1cc(S(=O)(=O)N2CCOCC2)ccc1Cl` gave PMI act satM6P 1.6, DTT redox prof 0.1, PMI act 1.2, G6PDH counter -15.7, Diaph act CS 0.8 and Diaph inh CS 24.9.
`CN1C(=O)c2oc3ccccc3c(=O)c2C1c1ccncc1` (stereo unspecified) gave PMI act satM6P 2.3*, PMI act 1.6, G6PDH counter 2.7, Diaph act CS 0.9 and Diaph inh CS 12.1.
`O=C(Cn1nc(C(F)F)cc1C(F)F)NNC(=S)Nc1ccc([N+](=O)[O-])cc1` gave PMI act satM6P 1.1, DTT redox prof -0.1, PMI act 0.9, G6PDH counter 7.5, Diaph act CS 0.5 and Diaph inh CS 52.0*.
